What was measured:
[1] = target: T1, CB2 receptors (Mus musculus, UniProt P47936); experiment: Blocking dissection study in control CD1 mice; format: in vivo; details: AM630 3 mg/kg or GW405833 2 mg/kg s.c., 60 min
Outline: (§1)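 Control CD1 mice, or CD1 mice 5 days after a single i.p. LPS dose (5 mg/kg in saline, strain O111:B4), received AM630 3 mg/kg or GW405833 2 mg/kg s.c. in DMSO; controls got DMSO vehicle. Radiotracer (~150 GBq/μmol) was given i.v. 30 min later, and tissues were harvested at 60 min and gamma-counted. Whole-brain uptake was %ID/g per body weight normalized by blood; mean ± SD, n=3.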

[2] = target: T1, CB2 receptors; experiment: Blocking dissection study in LPS-5-day-treated CD1 mice; format: in vivo; details: for reduction of the specific binding of [11C]1 in whole brain: LPS-5-day mice, AM630 3 mg/kg or GW405833 2 mg/kg s.c., normalized uptake, 60 min, control CD1 mice as measure of non-specific binding
Outline: as §1

[3] = target: T1, CB2 receptors; format: in vivo; details: APPswe/PS1dE9 mice
[4] = target: T1, CB2 receptors; experiment: Baseline dissection biodistribution of [11C]1 in control CD1 mice; format: in vivo; details: i.v., whole body time-activity curve
Outline: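 Male CD-1 mice (23-28 g) received the radiotracer (specific radioactivity ~150 GBq/μmol, in saline) by lateral tail vein. They were killed by cervical dislocation at various times after injection. Organs and brain were removed and dissected on ice, then weighed and gamma-counted (counting error below 3%) against injectate aliquots as standards. Uptake was expressed as %ID/g tissue.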

[5] = target: T1, CB2 receptors; format: in vivo, mice
Outline: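 Male CD1 mice got a single i.p. LPS dose (5 mg/kg in saline, strain O111:B4) 3 or 5 days before i.v. radiotracer; untreated CD1 mice served as controls. At 60 min, cerebellum, hippocampus, cortex, brainstem and rest of brain were dissected, weighed and gamma-counted. Uptake was %ID/g tissue (± SD, n=3), and regional ratios were taken as 5-day LPS over control.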

T1 sequence (P47936 whole entry): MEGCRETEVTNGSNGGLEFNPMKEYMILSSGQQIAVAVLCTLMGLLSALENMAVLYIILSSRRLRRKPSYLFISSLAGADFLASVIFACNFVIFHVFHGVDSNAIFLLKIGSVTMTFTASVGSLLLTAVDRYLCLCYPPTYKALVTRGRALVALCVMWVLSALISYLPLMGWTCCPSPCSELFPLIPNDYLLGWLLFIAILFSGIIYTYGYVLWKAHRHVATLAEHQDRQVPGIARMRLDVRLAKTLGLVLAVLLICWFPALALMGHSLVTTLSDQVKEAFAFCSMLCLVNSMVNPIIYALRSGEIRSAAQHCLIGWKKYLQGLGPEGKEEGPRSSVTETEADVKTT

Compound | difference in normalized whole brain uptake between baseline and blockade [1] | reduction of the specific binding of [11C]1 in whole brain [2] [%] | reduction of radioactivity uptake by blockade in cerebellum and brainstem ([3]; AM630, 60 min) | reduction of radioactivity uptake by blockade in cortex and rest of brain ([3]; AM630, 60 min) | uptake difference between baseline and blockade, brainstem ([3]; AM630 blockade, 60 min, brainstem) [%] | uptake difference between baseline and blockade, cerebellum ([3]; AM630 blockade, 60 min, cerebellum) [%] | uptake difference between baseline and blockade, cortex ([3]; AM630 blockade, 60 min, cortex) [%] | uptake difference between baseline and blockade, rest of brain ([3]; AM630 blockade, 60 min, rest of brain) [%] | uptake of [11C]1 in the brain ([4]; brain) [%ID/g tissue] | uptake of [11C]1 in the heart ([4]; heart) [%ID/g tissue] | uptake of [11C]1 in the intestine ([4]; intestine) [%ID/g tissue] | uptake of [11C]1 in the kidney ([4]; kidney) [%ID/g tissue] | uptake of [11C]1 in the liver ([4]; liver) [%ID/g tissue] | uptake of [11C]1 in the spleen ([4]; spleen) [%ID/g tissue] | increase of brain uptake versus control mice, LPS three days before (Group 2) ([5]; LPS-3-day-treated CD1 mice versus control, all brain regions) | regional uptake ratio of Group 3 to Group 1, cerebellum ([5]; LPS-5-day-treated versus control CD1 mice, %ID/g tissue, cerebellum) | regional uptake ratio of Group 3 to Group 1, cortex ([5]; LPS-5-day-treated versus control CD1 mice, %ID/g tissue, cortex) | regional uptake ratio of Group 3 to Group 1, hippocampus ([5]; LPS-5-day-treated versus control CD1 mice, %ID/g tissue, hippocampus) | regional uptake ratio of Group 3 to Group 1, rest of the brain ([5]; LPS-5-day-treated versus control CD1 mice, %ID/g tissue, rest of the brain) | specific CB2 cerebral uptake ([2]; LPS-induced mouse model of neuroinflammation, summary)
COc1ccc(C(=O)c2c(C)n(CCN3CCOCC3)c3cc(I)ccc23)cc1 [AM630] | little difference | 78 | insignificant reduction | significant reduction | 29 | 29 | 36 | 33 | – | – | – | – | – | – | – | – | – | – | – | –
Cc1sc(=NC(=O)C2C(C)(C)C2(C)C)n(CCO[11CH3])c1C [[^11C]1] | – | – | – | – | – | – | – | – | 0.3 | 0.7 | 1.5 | 2.2 | 4.9 | 1.3 | insignificant increase | 1.8 | 1.7 | 1.9 | 1.5 | 78-84%
COc1ccc2c(c1)c(CCN1CCOCC1)c(C)n2C(=O)c1cccc(Cl)c1Cl [GW405833] | little difference | 84 | – | – | – | – | – | – | – | – | – | – | – | – | – | – | – | – | – | –
